≈ marks a conversion by molar mass, not a printed value.
Columns and labels:
Enterococcus faecium = assay: In vitro antibacterial activity against gram-positive Enterococcus faecium ATCC 8043; type: functional
Outline: (§1)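 Agar dilution MIC determination following the National Committee for Clinical Laboratory Standards recommendations.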

Escherichia coli [1] = assay: In vitro antibacterial activity against gram negative Escherichia coli KNK 437; type: functional; outline: as §1
Pseudomonas aeruginosa [2] = assay: (§2) In vivo efficacy against Pseudomonas aeruginosa 5007 in mouse protection test after subcutaneous administration; type: functional
Outline: (§3)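 Mouse protection model: mice infected intravenously with 100-fold LD50 of the organism. Compound given by subcutaneous injection or oral gavage at 1 and 5 h after infection, over a dose range. Deaths tracked for 7 days post-inoculation. ED50 is the dose giving 50% survival of treated mice over the trial.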

Mus musculus [3] = assay: In vivo efficacy against Pseudomonas aeruginosa 5007 in mouse protection test […]; type: functional; outline: as §3
Staphylococcus aureus [4] = assay: In vivo efficacy against Staphylococcus aureus NCTC 10649M in mouse protection test after p.o. administration.; type: functional; outline: as §3
Staphylococcus aureus [5] = assay: In vivo efficacy against Staphylococcus aureus NCTC 10649M in mouse; type: functional; conditions: Staphylococcus aureus; read-out: ED50; outline: as §3
Mus musculus [6] = assay: In vivo efficacy against Streptococcus pneumoniae ATCC 6303 after subcutaneous administration; type: functional; conditions: sc; outline: as §3
Escherichia coli [7] = assay: In vivo efficacy against Escherichia coli JUHL in mouse protection test after subcutaneous administration; type: functional; outline: as §3
Burkholderia cepacia = assay: In vitro antibacterial activity against gram negative Pseudomonas cepacia 2961; type: functional; outline: as §1
Staphylococcus aureus [8] = assay: In vitro antibacterial activity against gram-positive Staphylococcus aureus 1775; type: functional; outline: as §1
Staphylococcus aureus [9] = assay: In vitro antibacterial activity against gram-positive Staphylococcus aureus NCTC 10649M; type: functional; conditions: Staphylococcus aureus, NCTC 10649; read-out: MIC; outline: as §1
Mus musculus [10] = assay: In vivo efficacy against Streptococcus pneumoniae ATCC 6303 after administration by oral gavage; type: functional; outline: as §3
Mus musculus [11] = assay: IIn vivo efficacy against Escherichia coli JUHL in mouse protection test after administration by oral gavage.; type: functional; outline: as §3
Mus musculus [12] = assay: In vivo efficacy against Staphylococcus aureus NCTC 10649M in mouse protection test after administration by oral gavage; type: functional
Mus musculus [13] = assay: In vivo efficacy against Streptococcus pneumoniae ATCC 6303 in mouse protection test after administration by oral gavage; type: functional; outline: as §3
Mus musculus [14] = assay: In vivo efficacy against Streptococcus pneumoniae ATCC 6303 in mouse protection test after subcutaneous administration; type: functional; conditions: sc; outline: as §3
Escherichia coli [15] = assay: In vivo efficacy against Escherichia coli JUHL in mouse protection test after p.o. administration.; type: functional; outline: as §3
Pseudomonas aeruginosa [16] = assay: In vivo efficacy against Pseudomonas aeruginosa 5007 in mouse protection test after administration by oral gavage; type: functional; outline: as §3
Pseudomonas aeruginosa [17] = assay: Not Plasmodium species; type: functional
Mus musculus [18] = assay: In vivo efficacy against Staphylococcus aureus NCTC 10649M in mouse protection test after subcutaneous administration.; type: functional; conditions: sc; outline: as §3
Streptococcus pneumoniae = assay: In vivo efficacy against Streptococcus pneumoniae ATCC 6303 in mouse protection test after s.c. administration.; type: functional; outline: as §3
Mus musculus [19] = assay: InIn vivo efficacy against Escherichia coli JUHL in mouse protection test after administration by oral gavage; type: functional; outline: as §3
Mus musculus [20] = assay: IIn vivo efficacy against Streptococcus pneumoniae ATCC 6303 in mouse protection test after administration by oral gavage; type: functional; outline: as §3
Pseudomonas aeruginosa [21] = assay: In vitro antibacterial activity against gram negative P. aeruginosa DPHP 5263; type: functional; conditions: Pseudomonas aeruginosa, DPHP 5263; read-out: MIC; outline: as §1
Mus musculus [22] = assay: IIn vivo efficacy against Escherichia coli JUHL in mouse protection test after by oral gavage; type: functional; outline: as §3
Pseudomonas aeruginosa [23] = assay: In vitro antibacterial activity against Gram-negative Pseudomonas aeruginosa 5007; type: functional; conditions: Pseudomonas aeruginosa; read-out: MIC; outline: as §1
Streptococcus pyogenes = assay: In vitro antibacterial activity against gram positive Streptococcus pyogenes 930; type: functional; conditions: Streptococcus pyogenes; read-out: MIC; outline: as §1
Mus musculus [24] = assay: as §2; type: functional; conditions: sc; outline: as §3
Mus musculus [25] = assay: IIn vivo efficacy against Streptococcus pneumoniae ATCC 6303 in mouse protection test after oral administration by oral gavage
Mus musculus [26] = assay: In vivo efficacy against Staphylococcus aureus NCTC 10649M in mouse protection test after administration by subcutaneous administration; type: functional; conditions: sc; outline: as §3
Staphylococcus aureus [27] = assay: In vitro antibacterial activity against gram-positive Staphylococcus aureus NCTC 10649M
[28] = Enterococcus faecium, ATCC 8043, read-out: MIC
[29] = Escherichia coli, read-out: MIC
[30] = Pseudomonas aeruginosa, sc, read-out: ED50
[31] = Staphylococcus aureus, po, read-out: ED50
[32] = Escherichia coli, sc, read-out: ED50
[33] = Burkholderia cepacia, read-out: MIC
[34] = Staphylococcus aureus, read-out: MIC
[35] = Escherichia coli, po, read-out: ED50
[36] = Pseudomonas aeruginosa, po, read-out: ED50
[37] = Streptococcus pneumoniae, sc, read-out: ED50

Row | MIC (Enterococcus faecium; [28]) [µg/mL] | MIC (Escherichia coli [1]; [29]) [µg/mL] | MIC (Burkholderia cepacia; [33]) [µg/mL] | MIC (Staphylococcus aureus [8]; [34]) [µg/mL] | MIC (Staphylococcus aureus [9]) [µg/mL] | MIC (Pseudomonas aeruginosa [21]) [µg/mL] | MIC (Pseudomonas aeruginosa [23]) [µg/mL] | MIC (Streptococcus pyogenes) [µg/mL] | SMILES | ED50 (Pseudomonas aeruginosa [2]; [30]) [mg/kg] | ED50 (Staphylococcus aureus [4]; [31]) [mg/kg] | ED50 (Staphylococcus aureus [5]) [mg/kg] | ED50 (Escherichia coli [7]; [32]) [mg/kg] | further results
1 | 0.02 (≈ 0.0579 µM) | 0.02 (≈ 0.0579 µM) | 0.39 (≈ 1.13 µM) | 0.78 (≈ 2.26 µM) | 0.02 (≈ 0.0579 µM) | – | – | – | Cc1c(N2CC[C@H](N)C2)c(F)cn2c(=O)c(C(=O)O)cc(C3CC3)c12 (stereo in doubt; 3i) [ABT-719] | 0.5 | 3 | 0.8 | 0.3 | ED50 (Mus musculus [3]): 2.9 mg/kg; ED50 (Mus musculus [6]): 2.6 mg/kg; ED50 (Mus musculus [10]): 10 mg/kg; ED50 (Mus musculus [11]): 8.3 mg/kg
2 | 0.2 (≈ 0.538 µM) | 0.39 (≈ 1.05 µM) | 0.78 (≈ 2.1 µM) | 6.2 (≈ 16.7 µM) | 0.1 (≈ 0.269 µM) | 0.62 (≈ 1.67 µM) | – | – | Cc1c(N2C[C@H]3CCN[C@H]3C2)c(F)cn2c(=O)c(C(=O)O)cc(C3CC3)c12 | 18 | 5 | – | 0.8 | ED50 (Mus musculus [18]): 1.5 mg/kg; ED50 (Streptococcus pneumoniae; [37]): 2.3 mg/kg; ED50 (Mus musculus [19]): 10 mg/kg; ED50 (Pseudomonas aeruginosa [16]; [36]): > 50 mg/kg; ED50 (Mus musculus [20]): 11.2 mg/kg
3 | 0.1 (≈ 0.268 µM) | 0.1 (≈ 0.268 µM) | 1.56 (≈ 4.18 µM) | 0.39 (≈ 1.04 µM) | 0.02 (≈ 0.0536 µM) | 6.1 (≈ 16.3 µM) | 0.39 (≈ 1.04 µM) | 0.1 (≈ 0.268 µM) | CN[C@@H]1CN(c2c(F)cn3c(=O)c(C(=O)O)cc(C4CC4)c3c2C)C[C@@H]1C | – | – | 1.3 | 0.5 | ED50 (Mus musculus [22]): 2.7 mg/kg
4 | 0.1 (≈ 0.25 µM) | 0.05 (≈ 0.125 µM) | 0.78 (≈ 1.95 µM) | 0.39 (≈ 0.976 µM) | 0.01 (≈ 0.025 µM) | 3.1 (≈ 7.76 µM) | 0.2 (≈ 0.501 µM) | 0.02 (≈ 0.0501 µM) | Cc1c(N2CCC[C@H](NC3CC3)C2)c(F)cn2c(=O)c(C(=O)O)cc(C3CC3)c12 | – | – | 0.8 | > 5 | ED50 (Mus musculus [24]): > 32 mg/kg; ED50 (Streptococcus pneumoniae; [37]): 4.3 mg/kg
5 | 0.2 (≈ 0.536 µM) | 0.39 (≈ 1.04 µM) | 1.56 (≈ 4.18 µM) | 1.56 (≈ 4.18 µM) | 0.05 (≈ 0.134 µM) | 12.5 (≈ 33.5 µM) | 0.78 (≈ 2.09 µM) | 0.1 (≈ 0.268 µM) | Cc1c(N2CC[C@H](C)[C@H](N)C2)c(F)cn2c(=O)c(C(=O)O)cc(C3CC3)c12 (stereo in doubt; 3ss) | – | – | 3.3 | – | ED50 (Staphylococcus aureus [4]): 0.8 mg/kg; ED50 (Streptococcus pneumoniae): 1 mg/kg; ED50 (Escherichia coli [15]): 1.4 mg/kg; ED50 (Escherichia coli [7]): 0.6 mg/kg; ED50 (Mus musculus [25]): 2 mg/kg
6 | – | – | – | – | – | – | – | – | Cc1c(N2C[C@@H]3CCN[C@@H]3C2)c(F)cn2c(=O)c(C(=O)O)cc(C3CC3)c12 (stereo in doubt) | – | 1.5 | – | – | MIC (Enterococcus faecium): 0.1 µg/mL (≈ 0.269 µM); MIC (Escherichia coli [1]): 0.1 µg/mL (≈ 0.269 µM); ED50 (Pseudomonas aeruginosa [2]): 5 mg/kg; ED50 (Mus musculus [26]): 0.6 mg/kg; ED50 (Escherichia coli [15]; [35]): 1.1 mg/kg; ED50 (Escherichia coli [7]): 0.5 mg/kg; ED50 (Pseudomonas aeruginosa [16]): 17.9 mg/kg; MIC (Burkholderia cepacia): 0.78 µg/mL (≈ 2.1 µM); MIC (Staphylococcus aureus [8]): 3.1 µg/mL (≈ 8.35 µM); MIC (Staphylococcus aureus [27]): 0.05 µg/mL (≈ 0.135 µM)

Row | SMILES | MIC (Enterococcus faecium; [28]) [µg/mL] | MIC (Escherichia coli [1]; [29]) [µg/mL] | MIC (Burkholderia cepacia; [33]) [µg/mL] | MIC (Staphylococcus aureus [8]; [34]) [µg/mL] | MIC (Staphylococcus aureus [9]) [µg/mL] | MIC (Pseudomonas aeruginosa [21]) [µg/mL] | MIC (Pseudomonas aeruginosa [23]) [µg/mL] | MIC (Streptococcus pyogenes) [µg/mL] | ED50 (Pseudomonas aeruginosa [2]; [30]) [mg/kg] | ED50 (Staphylococcus aureus [4]; [31]) [mg/kg] | ED50 (Staphylococcus aureus [5]) [mg/kg] | ED50 (Escherichia coli [7]; [32]) [mg/kg] | further results
7 | O=C(O)c1cn(C2CC2)c2cc(N3CCNCC3)c(F)cc2c1=O [CIPROFLOXACIN] | 0.39 (≈ 1.18 µM) | – | 6.2 (≈ 18.7 µM) | > 100 | 0.39 (≈ 1.18 µM) | – | – | – | 2.4 | – | 3.6 | 0.2 | ED50 (Mus musculus [12]): 25 mg/kg; ED50 (Mus musculus [13]): > 100 mg/kg; ED50 (Mus musculus [14]): 37.4 mg/kg; ED50 (Escherichia coli [15]; [35]): 1.3 mg/kg; ED50 (Pseudomonas aeruginosa [16]; [36]): 20 mg/kg; MIC (Pseudomonas aeruginosa [17]): 0.1 µg/mL (≈ 0.302 µM)

Reference: ChEMBL document CHEMBL1132437, “Synthesis and antimicrobial activity of 4H-4-oxoquinolizine derivatives: consequences of structural modification at the C-8 position” (1999)
